HIF act = HIF pathway transcriptional activation. U2OS HRE-luciferase reporter, luminescence; normalized: DMSO 0%, desferrioxamine 100%. activation, % at 7.5 µM (by protocol). 300,000 compounds, 0.32% hits;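 active = mean activation of at least 10% of the iron chelator positive control signal, with at least half of replicates also reaching 10%; inconclusive = mean and replicate majority disagree about reaching 10%; inactive = mean and most replicates under 10%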
AI-2 QS modul = modulates the Vibrio harveyi AI-2 quorum sensing system; Vibrio harveyi JMH597 AI-2 luminescence/OD600 ratio, 9 h; stronger effect = lower value; strain lacks LuxN and CqsS sensors; 0 = neutral-control median; activity change, % at 7.5 µM; 300,000 compounds, 0.4% hits; AID 2094; in the data active = activity change below about -75%, passing the limit was not always enough; inconclusive = no clear call, values can overlap the other calls;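 also: luminescence divided by OD600 gain over 9 h not by final OD600 alone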
T cruzi repl = blocks replication of Trypanosoma cruzi; T. cruzi beta-gal in NIH3T3, luminescence, 90 h; inhibition, % (test concentration not listed); 300,000 compounds, 1.4% hits; AID 1885;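 active = mean inhibition across valid replicates above about 55%, limit read from the data; inconclusive = mean below that limit but half or more replicates reach it; inactive = mean below it, under half of replicates reach it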;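 also: signal also drops with host cell toxicity which is not excluded here; 0% = plate median of DMSO wells and 100% = zero luminescence signal; higher percent means less beta-gal luminescence so fewer parasites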
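Assay system: NIH/3T3 fibroblasts plus reporter T. cruzi. Amount: NIH/3T3 cells, 5,000 per well. Buffer or medium: DMEM, 2% fetal bovine serum. Doses: compound pinned at 50 nL/well, DMSO. Schedule: ≥90 h infection period, 3 h prior cell attachment. Signal: luminescent β-galactosidase signal after 60 min lysis. Read-out: parasite load inhibition, %.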
ARNT-TACC3 inh = disrupts binding between human ARNT and TACC3. Q9Y6A5. AlphaScreen His-ARNT PAS-B/GST-TACC3 binding, luminescence; TACC3 fragment carries E629A point mutation. inhibition, % at 9.99 µM. 390,000 compounds, 0.66% hits. AID 623870;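 active = mean inhibition of replicates at least 50% and at least half of replicates each reaching 50%; inconclusive = half or more replicates reach 50% but mean below 50%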;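 also: 0% = complete ARNT plus TACC3 wells and 100% = ARNT alone without TACC3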
The depositor's hits bear a star; u = inconclusive; x = no result given. This is a sample that favours compounds with a hit; in the whole collection about 2% have one here.

SMILES	HIF act	AI-2 QS modul	T cruzi repl	ARNT-TACC3 inh
Cc1cccc(NC(=O)N2CCCC2C(=O)NCc2ccccc2)c1 (centres undefined)	0.4	-2.3	-8.2	-13.3
O=C(Nc1ccc(F)cc1)N[C@@H]1CC[C@H](CCNS(=O)(=O)c2ccccc2F)O[C@@H]1CO	x	x	x	3.2
O=C(Nc1ccc(Cl)cc1)N(Cc1cccnc1)Cc1ccco1	0.3	16.5	60.9*	-1.8
CCOc1ccc(S(=O)(=O)NC(C)(C)C)cc1-c1nc2c(C(C)(C)C)nn(C)c2c(=O)[nH]1	x	17.7	67.4*	-3.6
O=C(c1ncn(Cc2ccccc2)c1C(=O)N1CCN(c2ccccc2)CC1)N1CCN(c2ccccc2)CC1	x	x	x	6.6
O=C(c1ccccn1)N1C[C@@H]2[C@H](c3ccccc31)[C@H](CO)N2C(=O)C1CC1	x	x	x	49.2*
Cc1cc(N2CCN(C)CC2)nc2ccc(NC(=S)N3CCN(c4ccc(Cl)cc4)CC3)cc12	-0.2	5.6	60.7*	19.1
Cc1cc(O)c(-c2cc(C(=O)Nc3cccnc3)[nH]n2)cc1C	1.5	-0.9	-11.7	-1.9
COc1ccc(N=Nc2ccc(O)c3ncccc23)cc1	91.6*	-5.8	45.8	9.0
COc1ccc(CCNC(=O)CSc2nnc(Cn3c(=O)sc4ccccc43)n2C)cc1OC	x	x	x	8.5
COc1ccc(CCN(Cc2cccs2)S(=O)(=O)c2ccc(S(=O)(=O)N3CCCCCC3)cc2)cc1OC	0.7	23.9	10.6	3.9
S=C1NC(C23CC4CC(CC(C4)C2)C3)=CC(c2ccc3c(c2)OCO3)N1 (centres undefined)	-0.1	36.8	69.7*	-4.2
CCCN(C)C[C@@H]1Oc2ncc(C#CCC(C)C)cc2C(=O)N([C@H](C)CO)C[C@H]1C	x	x	x	-2.1
CCOc1cc(C)c(C(C)C)cc1S(=O)(=O)n1cnc(C)c1	1.4	5.2	55.3*	-1.5
CC1CCN(C(=O)COC(=O)c2ccc(Br)o2)CC1	1.4	3.4	-12.1	-4.6
COc1ccc(C2Nc3ccc4ccccc4c3-c3c2c(=O)oc2ccccc32)cc1 (centres undefined)	0.5	12.2	66.2*	x
CCn1c(=O)c(CCC(=O)N2CCN(c3ccccn3)CC2)c(C)c2c(C)nn(-c3cccc(C)c3)c21	0.2	13.6	58.4*	4.9
CN(C)c1ccc(C=C2C(=O)OC(C)(C)OC2=O)cc1	0.1	14.8	-0.8	-12.8
CC(=O)c1ccc(N2CCC(c3cc(-c4ccc(Cl)cc4Cl)n[nH]3)CC2)c([N+](=O)[O-])c1	-0.9	21.8	62.1*	-11.0
Cc1[nH]c2ccc(F)cc2c1CCN(Cc1cccnc1)C(=S)NC(C)(C)C	-0.7	7.7	64.9*	1.8
O=C(c1ccccn1)N1C[C@H]2[C@@H](c3ccccc31)[C@H](CO)N2C(=O)C1CCCC1	x	x	x	14.1
COc1cccc2sc(N3CCN(C(=O)c4ccc([N+](=O)[O-])o4)CC3)nc12	u	21.1	26.0	4.4
Cn1nc(-c2ccc(N3CCCCC3)c(NC(=O)c3ccco3)c2)c2ccccc2c1=O	-0.9	9.2	66.0*	11.4
c1ccc(-c2nc(NCc3ccco3)c3ccccc3n2)nc1	4.1	41.6	49.2	x
Cn1c2ccccc2c2ncn(CCC3=CCCCC3)c(=O)c21	2.1	19.7	11.6	4.0
SMILES	HIF act	AI-2 QS modul	T cruzi repl	ARNT-TACC3 inh
O=C(N/N=C\c1ccc2c(c1)OCO2)c1ccc(Cn2cc(Br)c([N+](=O)[O-])n2)o1	0.4	19.1	55.6*	-14.8
O=C(NNC(=O)c1ccc(Cl)c(Cl)c1)c1ccncc1	0.0	-4.5	-2.0	x
COc1ccc(NC(=O)N[C@@H]2CC[C@@H](CCn3cc(-c4ccccc4)nn3)O[C@@H]2CO)cc1	x	x	x	5.4
CN1CCN(c2nc(N3CCN(c4ccccc4)CC3)ncc2F)CC1	x	-0.8	56.9*	11.3
CCCNC(=O)c1nnsc1S(=O)c1ccc(Cl)cc1 (centres undefined)	-0.8	15.1	66.9*	-12.5
CCCOc1cccc(-c2nn(-c3ccccc3)cc2/C=C(\C#N)C(=O)NCCCn2ccnc2)c1	-0.9	21.2	30.6	0.7
O=C(NC1CCCC1)C(c1ccccc1)N(Cc1cccnc1)C(=O)Cc1cccs1 (centres undefined)	-0.1	19.9	66.6*	0.8
N=C(N)SCc1ncccc1O	-0.1	-0.1	-4.5	49.6*
COc1ccc(/C=N/NC2=NS(=O)(=O)c3ccccc32)cc1	-1.6	24.0	-2.9	-1.2
CC1CC(=O)c2c(cc3c(-c4c(O)cc(O)c5c(O)c6c(cc45)OC(C)CC6=O)c(O)cc(O)c3c2O)O1 (centres undefined)	-0.3	-81.7*	71.4*	95.7*
C[C@@H](C(=O)NCCc1ccccc1F)N1C(=O)N2CCc3c([nH]c4ccccc34)[C@@]2(C)C1=O	0.4	-5.3	23.1	7.7
COc1nc(Nc2nc3ccccc3c(=O)[nH]2)nc2ccc(C)cc12	-0.4	23.4	58.3*	2.6
C[C@@H]1CN([C@@H](C)CO)C(=O)c2cc(NC(=O)c3ccncc3)ccc2O[C@@H](C)CCCCO[C@@H]1CN(C)C(=O)NC1CCCCC1	x	x	x	-6.7
COc1ccc(S(=O)(=O)N(C)C[C@@H]2OCCCC[C@@H](C)Oc3ccc(NC(=O)c4ccncc4)cc3C(=O)N([C@H](C)CO)C[C@@H]2C)cc1	x	x	x	-11.3
C[C@H](CO)N1C[C@H](C)[C@@H](CN(C)Cc2ccc(C(=O)Nc3ccccc3N)cc2)Oc2ccc(N(C)C)cc2CC1=O	x	x	x	45.1*
C[C@H]1CCCCO[C@@H](CN(C)C(=O)Nc2ccc3c(c2)OCO3)[C@@H](C)CN([C@@H](C)CO)C(=O)c2cc(NC(=O)c3ccccc3)ccc2O1	x	x	x	-4.6
CCOC(=O)C1(Cc2cccc(OC)c2)CCCN(Cc2cc(C(C)C)n[nH]2)C1 (centres undefined)	-0.3	22.0	-5.3	0.4
CO[C@@H]1CN(C)C(=O)c2ccc(NC(=O)c3cnccn3)cc2OC[C@@H](C)N(C)C[C@H]1C	x	x	x	-3.4
COc1cc(/C=N\NC(=O)c2ccc(Cn3cc(Br)c([N+](=O)[O-])n3)o2)cc(OC)c1O	-0.6	31.4	51.6	-3.0
CO[C@H]1CN(C)C(=O)c2cc(NC(=O)NC(C)C)ccc2OC[C@H](C)N(Cc2ccc(-c3ccccn3)cc2)C[C@H]1C	x	x	x	-4.4
Cc1cc2ccccc2n1CCNC(=O)COc1ccccc1	-0.4	10.3	57.6*	5.5
O=C(N[C@H]1CC[C@H](CCNC(=O)C2CCOCC2)O[C@@H]1CO)c1ccccn1	x	x	x	-1.4
CCCCCC(=O)Nc1cccc(C2=NOC3(C2)C[C@@H](C(N)=O)N(C(=O)CC(c2ccccc2)c2ccccc2)C3)c1 (some centres undefined)	-4.9	49.2	76.2*	41.8
O=S(=O)(Cc1ccccc1)N1CCCCN2[C@H](C1)[C@H](c1ccc(-c3cccnc3)cc1)[C@@H]2CO	x	x	x	-5.0
OC(COc1ccc2ccccc2c1Br)Cn1ccnc1 (centres undefined)	0.8	42.1	63.4*	2.7
O=C1CC(SC(=Nc2ccccc2)Nc2ccccc2)C(=O)N1c1ccc(Cl)c(Cl)c1 (centres undefined)	0.4	14.1	55.4*	-8.6
C[C@H](CO)N1C[C@H](C)[C@H](CN(C)C(=O)NC2CCCCC2)Oc2c(NC(=O)c3cnccn3)cccc2C1=O	x	x	x	-2.5
CCOc1cc(/C=N/NC(N)=S)cc(Br)c1OCc1ccccc1C	-1.0	13.6	78.5*	-0.8
O=[N+]([O-])c1nn(-c2ccccc2)[n+]([O-])c1N1CCN(c2ccccc2)CC1	-0.2	17.3	84.7*	-3.6
Cc1noc(C)c1S(=O)(=O)Nc1ccc2c(c1)C(=O)N([C@H](C)CO)C[C@H](C)[C@H](CN(C)C(=O)Nc1ccc3c(c1)OCO3)OCCCC[C@H](C)O2	x	x	x	4.8

Screens: PubChem, Broad Institute
